Assay outcomes deposited in PubChem BioAssay by several laboratories.
Hep lipid drop: inhibitors of hepatocyte lipid droplet formation, primary screen, imaging, high-throughput imaging, BODIPY stain. AML12 mouse hepatocytes, oleate lipid droplets. 0.4% of 240,000 active. AID 1656, 2009. inhibition, % at 6.5 µM;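 active = lipid droplet intensity inhibited by at least 50%, with more than 500 cells counted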
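Assay system: AML12 hepatocytes (mouse) / Also added: 100 µM oleic acid challenge / Times: overnight treatment with compound plus oleate / Detection: high-content imaging of BODIPY-stained droplets and DAPI nuclei / Evaluation: % inhibition of lipid droplet signal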
NTR1 ag: agonists of human NTR1, primary screen, imaging, U2OS cells, beta-arrestin-GFP, high content. Neurotensin receptor type 1 (Homo sapiens), P30989. NTR1-U2OS beta-arrestin-GFP spot imaging, agonist mode. activation, % at 20 µM. 0.17% of 330,000 active. AID 493036, 2011;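 active = activation at or above 40% of the spot to cytoplasm intensity ratio, with at least 20 cells analyzed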;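 also: 0% = DMSO without peptide and 100% = 100 nM NTR1 peptide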
MC4R antagonist: MC4R antagonists of cAMP signaling, primary screen, cell-based, TR-FRET, antagonist arm of biased-ligand search; Melanocortin receptor 4 (Homo sapiens), P32245; inhibition, % at 6.5 µM; 0.48% of 360,000 active; MC4R-expressing cells, MTII-stimulated cAMP, LANCE TR-FRET;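 active = inhibition above its plate's cutoff, the mean of tested wells on that plate plus 3 SD, cut at about 29% in these data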;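 also: 0% = Melanotan II alone and 100% = Melanotan II plus saturating MCL0020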
Target sequence (P32245 whole entry, looked up): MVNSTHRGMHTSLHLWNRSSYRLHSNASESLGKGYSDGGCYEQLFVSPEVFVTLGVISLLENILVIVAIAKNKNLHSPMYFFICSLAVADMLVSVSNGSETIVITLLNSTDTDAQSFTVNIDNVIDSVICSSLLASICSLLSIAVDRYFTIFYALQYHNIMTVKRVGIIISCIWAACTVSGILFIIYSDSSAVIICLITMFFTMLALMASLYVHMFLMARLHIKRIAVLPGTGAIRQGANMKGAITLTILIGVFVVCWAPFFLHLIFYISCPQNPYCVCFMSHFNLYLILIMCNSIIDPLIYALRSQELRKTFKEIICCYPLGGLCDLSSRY
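Assay system: U2OS-MC4R stable cell line; Also added: Melanotan II; Technique: Eu-cAMP/anti-cAMP TR-FRET, emission 671 nm; Times: 30-min compound, 1-h challenge, 1-h detection, room temperature.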
PREPL inhibitor: PREPL enzyme inhibitors, primary screen, biochemical, fluorescence polarization. recombinant PREPL, fluorescence polarization activity-based probe. Prolyl endopeptidase-like (Homo sapiens), Q4J6C6. AID 2751, 2010. 0.68% of 320,000 active. inhibition, % at 5.96 µM; in the data active = inhibition above about 43%;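 also: 0% = enzyme with DMSO and 100% = wells lacking enzyme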
MC4R ag barr: MC4R agonists recruiting beta-arrestin, primary screen, cell-based, luminescence, agonist arm of biased-ligand search; AID 540308, 2011; U2OS MC4R beta-arrestin complementation; percent of melanotan II response, DMSO zero; activation, % at 8.9 µM; Melanocortin receptor 4 (Homo sapiens), P32245; 0.98% of 360,000 active;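 active = activation above a per-plate cutoff, the mean activation of sample wells on that plate plus 3 SD, cut at about 8% in these data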
HTR2A ag: mouse Htr2a agonists via beta-arrestin recruitment, primary screen, cell-based, luminescence. 0.66% of 360,000 active. AID 624169, 2012. CHO-K1 mHTR2A beta-arrestin complementation; percent of 30 µM serotonin response. 5-hydroxytryptamine receptor 2A (Mus musculus), P35363. activation, % at 7.6 µM;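 active = activation above a run cutoff, the mean activation of all tested compounds plus 3 SD, cut at about 14% in these data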;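 also: 0% = plate median of compound wells and 100% = 30 µM serotonin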
MC4R barr ag: MC4R beta-arrestin agonists, retest, confirmation, cell-based, luminescence, U2OS. shares compounds with MC4R ag barr. 31% of 2,400 active. U2OS MC4R beta-arrestin recruitment; scaled DMSO 0%, Melanotan II 100%. activation, % at 8.9 µM;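 active = mean activation across replicates above the hit cutoff set in the earlier primary screen, cut at about 8% in these data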
MOR DOR agonist: agonists of MOR-DOR heterodimerization, counter-screen for MC4R biased agonist project, cell-based, luminescence; shares compounds with MC4R ag barr; AID 602194, 2012; 5.8% of 2,400 active; U2OS PathHunter beta-arrestin, beta-gal luminescence; percent of deltorphin B response, DMSO zero; activation, % at 9.2 µM;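 active = mean activation across replicates exceeds the hit threshold derived in the earlier primary screen, cut at about 18% in these data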;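 also: 100% = deltorphin B at 0.9 µM final and 0% = DMSO alone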
* marks the source's active call; other numbers are inactive results; x = no result shown. Most compounds without a hit are left out; they make up all but 2.7% or so of the library.

SMILES | Hep lipid drop | NTR1 ag | MC4R antagonist | PREPL inhibitor | MC4R ag barr | HTR2A ag | MC4R barr ag | MOR DOR agonist
COc1ccc(C(=O)Nc2ccc(N3CCN(C(=O)C(C)C)CC3)cc2)cc1[N+](=O)[O-] | -8 | -1 | -6 | 3 | 0 | -1 | x | x
CSc1ccc(S(=O)(=O)N(CC(=O)NN=C2CCN(C)CC2)c2ccc(C)cc2)cc1 | -3 | -1 | -9 | -47 | -2 | -4 | x | x
CCCCCc1ccc(OCCC[n+]2ccccc2)c(CCCCC)c1 | -8 | 13 | 18 | 16 | 15* | -8 | 4 | 8
CCOC(=O)C1CCCCN1Cc1ccc(-c2ccccc2)cc1 (stereo unspecified) | -3 | 2 | 0 | x | 0 | -6 | x | x
Cn1c(=O)c(C(=O)NNC(=O)c2cccc(Cl)c2)c(O)c2ccccc21 | 12 | 5 | 7 | 6 | 9.8* | 6 | 2 | 6
COc1ccc(CNCCc2ccc(Cl)cc2)cc1OCc1ccccc1 | -125 | 12 | -3 | -59 | 16* | -3 | 24* | 11
CCCn1c(N)c(N(CCOC)C(=O)c2cc3ccccc3cc2OC)c(=O)[nH]c1=O | x | 3 | 8 | 7 | -1 | 5 | x | x
CCc1noc(C)c1C(=O)N(CC)CC(=O)NCc1ccc(F)cc1 | x | x | 4 | x | -1 | 1 | x | x
COc1ccc(OCc2n(CC(=O)OC3CC(C)CCC3C(C)C)c3ccccc3[n+]2C)cc1 (stereo unspecified) | -17 | 28 | -6 | 39 | 38* | -6 | 11* | 9
CCn1c(N2CCN(Cc3ccc([N+](=O)[O-])cc3)CC2)nc2ccccc21 | -17 | 2 | 6 | 3 | -1 | 0 | x | x
Cc1n[nH]c(=S)n1/N=C/c1ccccc1OCc1ccc(Cl)cc1Cl | 4 | 15 | -2 | 35 | 19* | 5 | 16* | 3
Cc1cc(C=C2C(=O)c3ccccc3C2=O)c(C)n1C | -21 | 1 | -6 | 5 | 21* | 1 | 0 | 10
C#CCn1c(=NC(=O)c2cccs2)sc2cccc(OCC)c21 | -15 | 7 | 19 | -4 | 24* | 10 | 4 | 2
CCCOc1ccc(F)cc1-c1cc(C(=O)Nc2ccc(C(C)C)cc2)[nH]n1 | x | x | 8 | x | 21* | -3 | 5 | 4
Cc1cccc(NC(=O)c2nc[nH]c2C(=O)NCCCCCNC(=O)OC(C)(C)C)c1 | x | 19 | 6 | 19 | 9.7* | 4 | -3 | 9
CC(C)c1ccccc1NC(=O)Nc1nc(C(N)Cc2ccc(C(F)(F)F)cc2)cs1 (stereo unspecified) | x | x | 7 | x | 15* | 0 | 14* | 17
CCCOc1ccc(-c2nc(OCC)c3ccccc3n2)cc1 | -1 | 3 | -1 | 0 | 0 | 1 | x | x
CCOc1ccc(Br)cc1S(=O)(=O)Nc1ccc(NC(=O)c2ccccc2C)cc1 | -34 | 4 | 3 | -23 | 0 | 1 | x | x
COc1ccc(N2CCN(C(=O)c3cn(C)c(=O)c4c3c3ccccc3n4C)CC2)cc1 | x | 5 | 4 | 41 | -1 | -2 | x | x
CC(=O)c1cccc(NC(=O)N2CCC(NC(=O)C3CCCCC3)CC2)c1 | -5 | 22 | 7 | -5 | -1 | -4 | x | x
CC1CCCN(C(=O)COC(=O)C2CCN(S(=O)(=O)c3ccc(Cl)c(C(F)(F)F)c3)CC2)C1 (stereo unspecified) | x | 0 | -4 | 4 | 56* | 6 | 2 | 2
O=C1c2cccc([N+](=O)[O-])c2C(=O)N1c1cccnc1 | -8 | -1 | 19 | 5 | 0 | -2 | x | x
CCOc1ccc(Nc2oc(-c3ccco3)nc2C#N)cc1 | x | -1 | 9 | 13 | 2 | 3 | x | x
Cc1cc(NC(=O)c2ccccc2F)cc(C)c1OCC(=O)N1CCOCC1 | 1 | 0 | 11 | 6 | -5 | 1 | x | x
C=CCNC(=S)N/N=C/c1cn(-c2ccccc2)nc1-c1ccc(OC)cc1 | 9 | 8 | 2 | 0 | 15* | 5 | 5 | 4
SMILES | Hep lipid drop | NTR1 ag | MC4R antagonist | PREPL inhibitor | MC4R ag barr | HTR2A ag | MC4R barr ag | MOR DOR agonist
COCc1cccc(-c2csc(C(NC(C)=O)c3cccc(OC)c3)n2)c1 (stereo unspecified) | x | x | 4 | x | -1 | 2 | x | x
O=C(NCCc1ccccc1)C(=O)c1c(-c2ccccc2)[nH]c2ccccc12 | 1 | -1 | 5 | -27 | 0 | -3 | x | x
CCCCc1ccc(NS(=O)(=O)c2cccs2)cc1 | x | 7 | 15 | 0 | 17* | 5 | 8.5* | 7
O=S(=O)(NCc1ccccc1)c1ccc(S(=O)(=O)N(Cc2ccccn2)Cc2ccco2)cc1 | x | 4 | 2 | 16 | 10* | -9 | 6 | 4
COc1ccc(-c2ccc(/C=C3/C(=N)N4C=CSC4=NC3=O)o2)c([N+](=O)[O-])c1 | -3 | x | -3 | 16 | 20* | 0 | 3 | 2
O=Cc1cn(CC(=O)N2CCCCC2)c2ccccc12 | 12 | 0 | 23 | 13 | 2 | 2 | x | x
COc1ccc(-c2cc(C(=O)Nc3c(C)n(C)n(-c4ccccc4)c3=O)no2)cc1OC | -2 | -1 | 9 | 1 | -1 | 1 | x | x
O=C(Nc1ccccc1OC(=O)c1ccc(Cl)cc1)c1ccc(Cl)cc1 | 26 | 5 | 11 | -27 | 36* | -3 | 8 | 3
CC(=O)c1cccc(-c2cnc3c(NC=O)cc(-c4ccccc4F)cn23)c1 | x | x | -8 | x | 20* | 9 | 20* | 3
COc1cccc(-c2cc(NC=O)c3ncc(-c4cc(OC)c(OC)c(OC)c4)n3c2)c1 | x | x | -49 | x | 28* | -1 | 6 | 4
COc1ccc(N(C)C(=O)c2sc(Cl)nc2C)cc1 | -4 | 2 | 17 | 7 | 2 | 0 | x | x
Cc1cc(C)c2sc(N(CCCN(C)C)C(=O)c3ccc(Br)s3)nc2c1 | 0 | 8 | 2 | -38 | 16* | -6 | 21* | 14
